NR2E3 ag-1 = activates human photoreceptor nuclear receptor NR2E3. AID 2300. 0.12% of 320,000 active. inhibition of corepressor binding, % at 4.78 µM. GST-NR2E3/biotin-RetCOR TR-FRET, 1536-well;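 active = percent inhibition above the cutoff of mean plus 3 SD of all tested compounds, set per screening campaign, cut at about 20% in these data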;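 also: 0% = DMSO wells and 100% = biotin wells as full block of FRET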
Target sequence (Q9Y5X4 whole entry, looked up): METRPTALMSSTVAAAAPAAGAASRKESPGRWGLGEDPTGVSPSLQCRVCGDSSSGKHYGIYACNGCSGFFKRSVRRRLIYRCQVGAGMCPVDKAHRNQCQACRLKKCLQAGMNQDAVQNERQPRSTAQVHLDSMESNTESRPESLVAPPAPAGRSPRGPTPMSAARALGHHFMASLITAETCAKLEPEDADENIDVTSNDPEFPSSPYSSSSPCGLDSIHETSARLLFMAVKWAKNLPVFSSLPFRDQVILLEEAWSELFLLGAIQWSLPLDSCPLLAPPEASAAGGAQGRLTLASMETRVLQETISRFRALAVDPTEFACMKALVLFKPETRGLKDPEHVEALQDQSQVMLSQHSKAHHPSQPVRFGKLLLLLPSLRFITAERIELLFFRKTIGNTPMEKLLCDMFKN
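system = GST-tagged NR2E3 plus biotinylated RetCOR corepressor | input = 1.35 nM GST-NR2E3 | also added = 7 nM biotin-RetCOR | schedule = 5 h incubation at 4 °C | measured by = TR-FRET with europium anti-GST and streptavidin-D2, 340 nm excitation | read-out = percent loss of FRET ratio relative to control wells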
PG9 binder = binds the HIV-1 gp120 antibody PG9. 0.43% of 360,000 active. TR-FRET gp120-PG9 antibody binding. inhibition, % at 6.7 µM; in the data active = inhibition above about 8.5%
NR2E3 ag-2 = agonists of human NR2E3 nuclear receptor | Q9Y5X4 | CHO-S Gal4-NCOR/VP16-NR2E3 two-hybrid, luciferase | inhibition of corepressor binding, % at 3.98 µM | 0.35% of 360,000 active | AID 602229;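 active = inhibition above the mean of all tested compounds plus 3 SD, cut at about 70% in these data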;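 also: 0% = DMSO with NR2E3 transfected cells and 100% = cells lacking NR2E3 construct; higher means lower luciferase signal from less NR2E3 corepressor binding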
Rev-erbA mod = modulators of human Rev-erb alpha DNA binding; P20393; Rev-erbα–FITC-DNA binding, fluorescence polarization, 90 min; activity, % at 10 µM; 0.79% of 370,000 active;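 active = activity above about 14%, limit read from the data; passing the limit was not always enough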;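 also: 0% = DMSO wells with 35 nM protein and 100% = DMSO wells with 750 nM protein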
PG9 bind confirm = confirmation of small molecules binding HIV-1 gp120 antibody PG9 | shares compounds with PG9 binder | TR-FRET PG9 antibody binding, biochemical | inhibition, % at 6.7 µM | 90% of 1,500 active; in the data active = inhibition above about 9%
PGV04 Ab binding = PGV04 control antibody binding, counter-screen; shares compounds with PG9 binder; TR-FRET PGV04 antibody-gp120 binding, biochemical; inhibition, % at 6.7 µM; 95% of 1,500 active; in the data active = inhibition above about 9.5%
PG9 bind DR = PG9 antibody binding, dose response | shares compounds with PG9 binder | TR-FRET PG9 antibody-gp120 binding inhibition | IC50, µM | 95 tested, under 10 active | AID 651848; in the data active = IC50 below about 10 µM
PGV04 binding DR = counter-screen for PG9 binders: binding to control antibody PGV04; shares compounds with PG9 binder; AID 651937; IC50, µM; TR-FRET binding to control antibody PGV04; 20% of 95 active
PG126 binding DR = PG126 binding, dose response counter-screen. shares compounds with PG9 binder. TR-FRET binding to antibody PG126, counterscreen. IC50, µM. 20% of 95 active. AID 651939
NR1D1 mod conf = confirmation of modulators of human Rev-erb alpha DNA binding; shares compounds with Rev-erbA mod; Rev-erb alpha FITC-DNA binding, fluorescence polarization, 90 min; activation, % at 25 µM; 61% of 3,000 active;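 active = activation at or above a set limit, or at least 3 SD above the negative control mean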;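 also: 0% = 35 nM protein with DMSO and 100% = 750 nM protein high control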
RORg DNA counter = RORgamma DNA-binding activity, dose-response counter-screen | AID 1259320 | 8% of 910 active | shares compounds with Rev-erbA mod | IC50, µM | purified RORgamma protein-FITC-DNA binding, fluorescence polarization;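 active = Compounds whose fitted half-maximal concentration for disrupting protein-DNA binding is below 10 micromolar; the record names Rev-erb in its text, so the target is in doubt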
Active calls of the source: *; i = inactive; . = no result shown. Most compounds without a hit are left out; they make up all but 1.5% or so of the library. Rule as the data show it, unless noted: active = IC50 below about 9 µM; inactive = the rest.

SMILES	NR2E3 ag-1	PG9 binder	NR2E3 ag-2	Rev-erbA mod	PG9 bind confirm	PGV04 Ab binding	NR1D1 mod conf	others
CC(C)CCNC(=O)CSc1nc2c(c(=O)[nH]1)CCC2	.	.	.	-8.5	.	.	.
CCN(CC)C(=O)CC[C@H]1CC[C@]2(CCCN(Cc3nccs3)C2)O1	.	.	.	-4.3	.	.	.
COc1ccc2cc(C)c(SCC(=O)Nc3cc(C)on3)nc2c1	6.0	34.2*	-4.3	108.7*	45.5*	63.6*	33.0*	RORg DNA counter=i
NC(=O)C1CCN(c2nc(-c3ccc4c(c3)CCO4)cs2)CC1	.	.	.	-0.2	.	.	.
Cc1ccc(Cl)cc1-n1c(SCC(=O)NCCC2=CCCCC2)nc2n[nH]c(C)c2c1=N	-0.6	14.3*	-21.4	29.1*	14.9*	19.9*	14.9
CC1(C)N([O-])C2=C(CCCC2)[N+]1=O	.	-1.0	-0.4	-11.6	.	.	.
C[C@@H](NC(=O)c1ncn2c1c(=O)[nH]c1ccc(Br)cc12)c1ccccc1	.	18.3*	-13.2	131.6*	46.4*	53.8*	23.1*
[O-]/C(=C(\C(=S)Nc1cccc2ccccc12)[n+]1ccccc1)c1ccc2c(c1)OCCO2	-0.8	-3.4	25.6	-0.4	.	.	.
CCOC(=O)c1c(NC(=O)COC(=O)CCOc2ccccc2C)sc(C(=O)NC)c1C	13.0	30.5*	4.3	71.8*	48.4*	56.6*	45.9*	RORg DNA counter=>40
CCCC(=O)Nc1sc(C)c(-c2ccc(OC)cc2)c1C#N	-0.4	9.1*	-18.1	23.9*	18.5*	23.4*	28.0*
CCOC(=O)CC[C@@]1(C(=O)OCC)C[C@@H](CC(=O)N2CCOCC2)C(=O)N2CCCC=C21	.	.	.	1.2	.	.	.
CC(C)Nc1nc(-c2ccncc2)nc(-c2ccccc2)c1C#N	-1.3	9.1*	-6.6	40.1*	43.1*	60.8*	14.1
COC(=O)[C@@]12CCCCC3=C1N(CCC3)C(=O)[C@H]2CC(=O)NCCCCc1ccccc1	.	.	.	13.1	.	.	.
COc1ccc(-c2c(C#N)c(N)nc(Sc3ccc(Cl)cc3)c2C#N)cc1	6.5	31.5*	-12.1	83.4*	96.7*	95.2*	48.2*	PG9 bind DR=8.49*;PGV04 binding DR=4.38*;PG126 binding DR=4.87*;RORg DNA counter=>40
CSc1nc(-c2ccc(Cl)cc2)nc(N)c1C#N	-2.8	24.7*	7.3	28.6*	48.5*	67.1*	-2.5
Cc1c(-c2ccc(Cl)cc2)oc(=O)c2c(N)n(-c3ccccc3)nc12	-48.0	36.2*	-20.7	48.6*	30.6*	39.5*	49.0*	RORg DNA counter=>40
Cc1ccc(-n2c(SCC(=O)O)nc3sc4c(c3c2=O)CC(C)(C)SC4)cc1	.	0.9	10.0	-3.2	.	.	.
COc1ccc(N2CCN(c3ccc(NC(=O)c4ccc5c(c4)OCO5)cc3C#N)CC2)cc1	4.1	.	-22.7	.	.	.	.
CCOc1ccccc1CNC(=O)C1CCN(c2nnc(C)c3c(C)n(-c4ccc(C)cc4)nc23)CC1	-14.2	9.3*	17.8	44.1*	12.4*	33.1*	33.8*	RORg DNA counter=>40
COc1cc(C(=O)Nc2cc(Cl)ccc2-n2cncn2)ccc1OC(F)F	-2.1	10.2*	6.5	31.3*	22.7*	38.2*	16.0
COC(=O)c1c(C(=O)OC)c2ccccn2c1C(=O)c1ccccc1	1.9	-0.5	-35.4	-2.7	.	.	.
S=c1[nH]cc(-c2ccc(Cl)cc2)n1Cc1ccccc1	1.2	16.4*	1.0	26.2*	16.6*	21.4*	12.8
CCCc1nc(SCC(=O)Nc2nnc(CC)s2)c2c(C)c(C)sc2n1	1.4	12.3*	1.1	26.2*	17.7*	15.9*	14.9	PG9 bind DR=>67.1;PGV04 binding DR=i;PG126 binding DR=i
Cc1ccc(-c2nnc(NCc3nc4ccccc4[nH]3)c3ccccc23)cc1S(=O)(=O)N(C)C	-1.1	11.5*	12.7	75.6*	21.4*	34.3*	52.5*	RORg DNA counter=>40
COc1ccc(NC(=O)CSc2nnc(-c3cccs3)n2-c2ccccc2)cc1	-193.3	21.5*	-7.4	25.4*	33.0*	56.8*	21.1*
SMILES	NR2E3 ag-1	PG9 binder	NR2E3 ag-2	Rev-erbA mod	PG9 bind confirm	PGV04 Ab binding	NR1D1 mod conf	others
O=C1CCC[C@H]2C[C@H](NCc3cccnc3)CC[C@]23CCCN13	.	.	.	-0.1	.	.	.
Cc1cc(C)c(C#N)c(N)n1	1.6	-0.2	22.4	-3.7	.	.	.
COc1ccc(OC)c(CN2C(=O)CCCCC2(C)c2nnnn2C2CCCC2)c1 (stereo not given)	.	.	.	2.7	.	.	.
COc1cccc(CN(C)C(=O)c2cccc(S(=O)(=O)N3CCN(c4ccccc4)CC3)c2)c1	.	-0.6	43.9	3.7	.	.	.
CCOc1ccc2nc(SCC(=O)Nc3cc(C)on3)c(C)cc2c1	1.4	27.9*	-12.9	57.7*	32.9*	51.1*	14.9
COc1ccc(CCn2c(S)nc3ccccc3c2=O)cc1	4.6	23.9*	-17.4	36.6*	42.4*	50.1*	7.8
Cc1ccc(C)c(Cn2c(=O)n(CCCC(=O)NCc3ccco3)c(=O)c3sccc32)c1	5.5	18.0*	4.1	18.4*	20.9*	29.0*	4.1
COc1ccc2c(c1)[C@@]1(OCCC=C[C@H]1C)C(=O)N2Cc1ccc(F)cc1	.	-1.6	.	-0.2	.	.	.
Cc1cc(C)c(C#N)c(SCCS(=O)(=O)Cc2ccc(Cl)cc2)n1	-3.4	11.1*	3.8	36.4*	21.7*	31.3*	18.2*
CCCOc1ccc(C(=O)Nc2nc(C)c(Cc3ccc4c(c3)OCO4)s2)cc1	0.5	61.4*	-7.7	128.2*	25.4*	31.1*	82.8*	RORg DNA counter=>40
COc1ccc(C(=O)O/N=C(\N)c2ccccc2)cc1	-4.0	-0.8	-153.3	-0.1	.	.	.
O=S1(=O)c2ccc(Br)cc2OC[C@@H](Cc2ccccc2)N1Cc1cn(CC2CCCCC2)nn1	.	.	.	-0.6	.	.	.
O=C(CSc1nnc(-c2cccnc2)n1C1CCCCC1)N1CCCC1	.	.	.	4.6	.	.	.
NS(=O)(=O)c1ccc2nc(NC(=O)c3ccc4c(c3)OCCO4)sc2c1	-0.6	37.3*	-19.8	33.1*	33.0*	45.8*	11.8
O=C(c1cc(C2CC2)on1)N(C1CCCCC1)C1CCOCC1	.	.	.	0.2	.	.	.

Bioassay records deposited in PubChem by several laboratories.
